The source of these data is ChEMBL document CHEMBL3407346, “Design, synthesis, and biological evaluation of sulfonyl acrylonitriles as novel inhibitors of cancer metastasis and spread” (J Med Chem, 2015).

Experiment [1] is described as follows: Cytotoxicity against human BxPC3 cells co-cultured with human mesothelial cells at 10 uM after 4 hrs by firefly luciferase assay relative to control. Format: functional, BXPC-3. The procedure, abridged: (§1)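 Co-culture of luciferase-transduced cancer cells (puromycin/G418-selected retroviral pLuc) with confluent human mesothelial monolayers. Suspended cancer cells plus 10 µM compound (final) or DMSO were overlaid for 4 h. Non-adherent cells were washed off and surviving adherent cells quantified by firefly luciferase luminescence. Efficacy = treated/DMSO luminescence ratio; mean±SEM, n=3.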

Experiment [2] is described as follows: Cytotoxicity against human SU86 cells co-cultured with human mesothelial cells at 10 uM after 4 hrs by firefly luciferase assay relative to control. Format: functional. The procedure, abridged:
as §1

Experiment [3] concerns A2780. The experiment is described as follows: Cytotoxicity against human A2780 cells co-cultured with human mesothelial cells at 10 uM after 4 hrs by firefly luciferase assay relative to control. Format: functional. Put shortly:
as §1

Experiment [4] in a line: Cytotoxicity against human SKOV3 cells co-cultured with human mesothelial cells at 10 uM after 4 hrs by firefly luciferase assay relative to control. It counts as functional, SK-OV-3. The procedure, abridged:
as §1

Experiment [5] in a line: Cytotoxicity against human SKOV3 cells co-cultured with human mesothelial cells after 4 hrs by firefly luciferase assay relative to control. It counts as functional, cell-based. Conditions: SK-OV-3, 4 h. The procedure, abridged: (§2)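 Luciferase-expressing cancer cells in suspension were treated with a series of compound concentrations or DMSO, overlaid on confluent human mesothelial monolayers for 4 h, and washed to remove non-adherent cells. Surviving adherent cells were read by luciferase luminescence relative to vehicle, and EC50 was derived from the concentration series.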

A short description of experiment [6]: Cytotoxicity against human SU86 cells co-cultured with human mesothelial cells after 4 hrs by firefly luciferase assay relative to control. Format: functional, cell-based. The procedure, abridged: as §2
Experiment [7] relates to A2780. The experiment is described as follows: Cytotoxicity against human A2780 cells co-cultured with human mesothelial cells after 4 hrs by firefly luciferase assay relative to control. The settings on record: A2780, 4 h. Format: functional, cell-based. Put shortly:
as §2

The nature of experiment [8]: Cytotoxicity against human BxPC3 cells co-cultured with human mesothelial cells after 4 hrs by firefly luciferase assay relative to control. Conditions: BXPC-3, 4 h. Format: functional, cell-based. Put shortly:
as §2

Molecules are shown by their SMILES.

As to `CC(C)(C(=O)NCC#Cc1ccccc1)c1ccc(S(=O)(=O)/C=C/C#N)cc1`, the Ratio in experiment [1] worked out at 0.14; in experiment [2], 0.5; in experiment [3], 0.07; in experiment [4] it was 0.4.

Consider `N#C/C=C/S(=O)(=O)c1ccc(C2(C(=O)Nc3ccccc3)CCOCC2)cc1`, for which the Ratio in experiment [1] stood at 0.85; in experiment [2] it was 0.92; in experiment [3] it was 0.87; in experiment [4], 0.97.

With `CC(C)(C(=O)NCc1cccc(F)c1)c1ccc(S(=O)(=O)/C=C/C#N)cc1`, the Ratio in experiment [1] was determined as 0.17; in experiment [2] it was 0.24; in experiment [3], 0.05; in experiment [4], 0.3.

As for `CC(C)(c1ccc(S(=O)(=O)/C=C/C#N)cc1)c1nnc(C2CCCCC2)o1`, the Ratio in experiment [1] is given as 0.13; in experiment [2], 0.27; in experiment [3], 0.02; in experiment [4] it was 0.28.

For the compound `CC(C)(C)c1cc(S(=O)(=O)/C=C/C#N)ccc1OCC(=O)O`, the Ratio in experiment [1] is given as 0.81; in experiment [2], 0.97; in experiment [3], 1.05; in experiment [4], 0.92.

On to `CN(Cc1ccc(F)cc1)C(=O)C(C)(C)c1ccc(S(=O)(=O)/C=C/C#N)cc1`, for which the Ratio in experiment [1] is 0.11; in experiment [2] it was 0.23; in experiment [3] it was 0.02; in experiment [4] it was 0.22.

`CC(C)(C(=O)NC1CCCCC1)c1ccc(S(=O)(=O)/C=C/C#N)cn1`: the Ratio in experiment [1] is recorded as 0.16; in experiment [2], 0.61; in experiment [3], 0.16; in experiment [4], 0.58.

On to `N#C/C=C/S(=O)(=O)c1ccc(C2(C(=O)NCc3ccc(Cl)cc3)CCOCC2)cc1`, for which the Ratio is listed as 0.3 in experiment [1], 0.66 in experiment [2], 0.46 in experiment [3] and 0.71 in experiment [4].

As to `CC(C)(C(=O)NCc1ccccc1F)c1ccc(S(=O)(=O)/C=C/C#N)cc1`, the Ratio in experiment [1] came out at 0.15; in experiment [2], 0.2; in experiment [3], 0.03; in experiment [4], 0.3.

On to `N#C/C=C/S(=O)(=O)c1ccc(C2(C(=O)NCc3ccc(F)cc3)CC2)cc1`, for which the Ratio in experiment [1] was determined as 0.34; in experiment [2], 0.64; in experiment [3], 0.06; in experiment [4], 0.43.

For the compound `COCCOCc1ccc(NC(=O)C(C)(C)c2ccc(S(=O)(=O)/C=C/C#N)cc2)cc1`, the Ratio was determined as 0.4 in experiment [1], 0.66 in experiment [2], 0.26 in experiment [3] and 0.6 in experiment [4].

In the case of `CC(C)(C(=O)NCc1ccc(S(C)(=O)=O)cc1)c1ccc(S(=O)(=O)/C=C/C#N)cc1`, the Ratio in experiment [1] is 0.99; in experiment [2], 1.09; in experiment [3], 0.95; in experiment [4], 0.78.

Regarding `N#C/C=C/S(=O)(=O)c1ccc(C2(C(=O)Nc3ccccc3)CCC2)cc1`, the Ratio came out at 0.12 in experiment [1], 0.35 in experiment [2], 0.17 in experiment [3] and 0.39 in experiment [4].

The EC50 is the concentration giving half of the maximal effect. On to `Cc1ccc(O)c(NC(=O)COc2ccc(S(=O)(=O)/C=C/C#N)cc2C(C)(C)C)c1`, for which the Ratio in experiment [1] is on record as 0.1; in experiment [2], 0.38; in experiment [3] it was 0.05; in experiment [4], 0.24. Further, the EC50 in experiment [5] came out at 6.6 µM; in experiment [6] it was 8 µM; in experiment [7], 2400 nM; in experiment [8], 3.8 µM.

In the case of `N#C/C=C/S(=O)(=O)c1ccc(C2(C(=O)NC3CCCCC3)CC2)cc1`, the Ratio in experiment [1] was 0.28; in experiment [2] it was 0.34; in experiment [3], 0.09; in experiment [4], 0.23.

For `CC(C)(c1ccc(S(=O)(=O)/C=C/C#N)cc1)c1nnc(Nc2ccccc2)o1`, the Ratio in experiment [1] is on record as 0.39; in experiment [2], 0.62; in experiment [3] it was 0.22; in experiment [4] it was 0.65.

Take `COc1cccc(NC(=O)COc2ccc(S(=O)(=O)/C=C/C#N)cc2C(C)(C)C)c1`: the Ratio in experiment [1] was 0.17; in experiment [2], 0.37; in experiment [3], 0.03; in experiment [4] it was 0.29.

`CC(C)(C(=O)N1CCCCC1)c1ccc(S(=O)(=O)/C=C/C#N)cc1`: the Ratio turned out to be 0.25 in experiment [1], 0.51 in experiment [2], 0.08 in experiment [3] and 0.51 in experiment [4].

As for `CC(C)(C)c1cccc(S(=O)(=O)/C=C/C#N)c1`, the Ratio in experiment [1] was found to be 0.08; in experiment [2], 0.13; in experiment [3] it was 0.1; in experiment [4] it was 0.35.

On to `N#C/C=C/S(=O)(=O)c1ccc(C2(C(=O)NCc3ccc(Cl)cc3)CCC2)cc1`, for which the Ratio in experiment [1] was 0.21; in experiment [2], 0.36; in experiment [3] it was 0.13; in experiment [4], 0.3.

Consider `CC(C)(c1ccc(S(=O)(=O)/C=C/C#N)cc1)c1nc2ccccc2[nH]1`, for which the Ratio in experiment [1] came to 1.01; in experiment [2], 1.04; in experiment [3] it was 1.07; in experiment [4], 1.1.

In the case of `CC(C)(C(=O)NCC(F)F)c1ccc(S(=O)(=O)/C=C/C#N)cc1`, the Ratio in experiment [1] is recorded as 0.82; in experiment [2] it was 0.81; in experiment [3], 0.86; in experiment [4] it was 1.13.

For the compound `CC(C)(C)c1cc(S(=O)(=O)/C=C/C#N)ccc1OCC(=O)NCc1ccc(F)cc1`, the Ratio in experiment [1] is 0.1; in experiment [2] it was 0.28; in experiment [3], 0.02; in experiment [4], 0.23.

On to `Cc1cnc(C(C)(C)c2ccc(S(=O)(=O)/C=C/C#N)cc2)o1`, for which the Ratio came out at 0.09 in experiment [1], 0.37 in experiment [2], 0.03 in experiment [3] and 0.26 in experiment [4].

As for `CC(C)(C(=O)NCCc1ccccc1)c1ccc(S(=O)(=O)/C=C/C#N)cc1`, the Ratio in experiment [1] turned out to be 0.15; in experiment [2] it was 0.29; in experiment [3], 0.1; in experiment [4], 0.56.

As for `CC(C)(C(=O)NCc1ccc(-n2cccn2)cc1)c1ccc(S(=O)(=O)/C=C/C#N)cc1`, the Ratio is on record as 0.48 in experiment [1], 0.49 in experiment [2], 0.34 in experiment [3] and 0.84 in experiment [4].

`CCNc1nnc(C(C)(C)c2ccc(S(=O)(=O)/C=C/C#N)cc2)o1`: the Ratio in experiment [1] is 1.02; in experiment [2], 0.96; in experiment [3] it was 0.86; in experiment [4] it was 1.12.

As for `CC(C)(C(=O)N[C@H]1CCCCNC1=O)c1ccc(S(=O)(=O)/C=C/C#N)cc1`, the Ratio in experiment [1] is recorded as 0.82; in experiment [2] it was 0.97; in experiment [3], 0.84; in experiment [4], 0.85.

On to `COc1cccc(CNC(=O)C(C)(C)c2ccc(S(=O)(=O)/C=C/C#N)cc2)c1`, for which the Ratio in experiment [1] is on record as 0.09; in experiment [2] it was 0.3; in experiment [3], 0.03; in experiment [4] it was 0.25.

As to `Cc1ccc2oc(COc3ccc(S(=O)(=O)/C=C/C#N)cc3C(C)(C)C)nc2c1`, the Ratio worked out at 0.24 in experiment [1], 0.56 in experiment [2], 0.09 in experiment [3] and 0.36 in experiment [4].

For `CC(C)(C)c1ccc2cc(S(=O)(=O)/C=C/C#N)ccc2n1`, the Ratio in experiment [1] is on record as 0.22; in experiment [2], 0.45; in experiment [3], 0.04; in experiment [4], 0.35.

Consider `C[C@@H](NC(=O)C(C)(C)c1ccc(S(=O)(=O)/C=C/C#N)cc1)c1ccccc1`, for which the Ratio in experiment [1] turned out to be 0.21; in experiment [2], 0.21; in experiment [3], 0.1; in experiment [4] it was 0.64.

As to `CC(C)(C(=O)Nc1ccccc1)c1ccc(S(=O)(=O)/C=C/C#N)cc1`, the Ratio in experiment [1] was found to be 0.22; in experiment [2] it was 0.52; in experiment [3], 0.17; in experiment [4], 0.55.

For `C[C@H](NC(=O)C(C)(C)c1ccc(S(=O)(=O)/C=C/C#N)cc1)c1ccccc1`, the Ratio in experiment [1] came to 0.27; in experiment [2], 0.32; in experiment [3], 0.13; in experiment [4], 0.67.

As for `COc1ccccc1CNC(=O)C(C)(C)c1ccc(S(=O)(=O)/C=C/C#N)cc1`, the Ratio in experiment [1] amounted to 0.07; in experiment [2] it was 0.21; in experiment [3], 0.01; in experiment [4] it was 0.27.

`N#C/C=C/S(=O)(=O)c1ccc(C2(C(=O)NC3CCCCC3)CCOCC2)cc1`: the Ratio in experiment [1] came to 0.67; in experiment [2], 1; in experiment [3], 1.12; in experiment [4], 0.88.

Consider `CC(C)(C(=O)NCc1ccc(S(N)(=O)=O)cc1)c1ccc(S(=O)(=O)/C=C/C#N)cc1`, for which the Ratio was found to be 1 in experiment [1], 1.11 in experiment [2], 1 in experiment [3] and 0.96 in experiment [4].
